# How the values were obtained:
# [1] = Drug excretion in urine of patient (4 patients) with renal insufficiency assessed as hydroxy flutamide at 250 mg, po administered as single dose by gas chromatography; assay type: ADME, organism-based; settings: human, in vivo
# Outline: (§1)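 Males grouped by 24 h CLcr normalised to body surface area (>80, 50–80, 30–49, 5–29 ml min−1 1.73 m−2), fasted 10 h pre-dose and 4 h post-dose, given a single oral 250 mg flutamide dose. Plasma sampled 0–96 h; urine collected in blocks to 96 h. Flutamide and hydroxyflutamide measured by GC with electron-capture detection. Renal CL = Ae(0,96 h)/AUC(0,96 h); t1/2 = 0.693/λz.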
# [2] = AUC (0 to 24 hrs) in patient (7 patients) with renal insufficiency at 250 mg, po administered as single dose by gas chromatography; assay type: ADME, organism-based; parameters: dose 250 mg, time < 24 hr, route oral; settings: human, in vivo
# [3] = Plasma protein binding in healthy geriatric volunteer by equilibrium dialysis method; assay type: ADME, cell-free; settings: human, read-out: PPB
# Homo sapiens [4] = experiment: AUClast in patient (4 patients) with renal insufficiency at 250 mg, po assessed as hydroxy flutamide administered as single dose by gas chromatography; assay type: ADME, organism-based; parameters: dose 250 mg, time 0 - last, route oral; settings: in vivo
# Homo sapiens [5] = experiment: AUClast in patient (6 patients) with renal insufficiency assessed as hydroxy flutamide at 250 mg, po administered as single dose 4 hrs prior to hemodialysis treatment measured at starting time of dialysis and post dialysis treatment by gas chromatography; assay type: ADME, organism-based; parameters: dose 250 mg, time 0 - last, route oral; settings: in vivo
# Homo sapiens [6] = experiment: AUC (0 to 24 hrs) in patient (3 patients) with renal insufficiency assessed as hydroxy flutamide at 250 mg, po administered as single dose by gas chromatography; assay type: ADME, organism-based; parameters: dose 250 mg, time < 24 hr, route oral; settings: in vivo
# [7] = Renal clearance in patient (7 patients) with renal insufficiency at 250 mg, po administered as single dose by gas chromatography; assay type: ADME, organism-based, Kidney; settings: human, in vivo; outline: as §1
# [8] = AUC (0 to 96 hrs) in patient (4 patients) with renal insufficiency at 250 mg, po administered as single dose by gas chromatography; assay type: ADME, organism-based; parameters: time < 96 hr, dose 250 mg, route oral; settings: human, in vivo
# Homo sapiens [9] = experiment: Clearance in patient with renal insufficiency at 250 mg, po administered first dose followed by 14 days wash out period and administered second dose 4 hrs prior to hemodialysis measured during hemodialysis treatment by gas chromatography; assay type: ADME, organism-based; settings: in vivo
# Outline: (§2)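 Group V haemodialysis males (CLcr <5 ml min−1 1.73 m−2). Single oral 250 mg flutamide (two 125 mg capsules) right after HD; after 14-day washout, same dose 4 h before HD lasting 2–4 h. Venous samples to 48 h, arterial/venous during HD, dialysate in hourly blocks. GC with 63Ni electron-capture detection. CL(HD) = dialysate Ae(HD)/arterial AUC(HD); renal CL = Ae(0,48)/AUC(0,48 h).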
# [10] = Tmax in patient (3 patients) with renal insufficiency at 250 mg, po administered as single dose by gas chromatography; assay type: ADME, organism-based; settings: human, in vivo; outline: as §1
# [11] = Drug recovery in dialysate of patient (6 patients) with renal insufficiency assessed as hydroxy flutamide at 250 mg, po administered as single dose 4 hrs prior to hemodialysis treatment measured during dialysis treatment by gas chromatography; assay type: ADME, organism-based; settings: human, in vivo; outline: as §2
# [12] = Cmax in patient (6 patients) with renal insufficiency at 250 mg, po administered as single dose 4 hrs prior to hemodialysis treatment measured at starting time of dialysis and post dialysis treatment by gas chromatography; assay type: ADME, organism-based; parameters: dose 250 mg, route oral; settings: human, in vivo
# Homo sapiens [13] = experiment: Final time point in terminal phase in patient (3 patients) with renal insufficiency assessed as hydroxy flutamide at 250 mg, po administered as single dose by gas chromatography; assay type: ADME, organism-based; settings: in vivo; outline: as §1
# Homo sapiens [14] = experiment: Toxicity in patient with renal insufficiency assessed as fatigue at 250 mg, po administered as single dose; assay type: organism-based; settings: in vivo
# Outline: (§3)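 26 male subjects in groups by 24 h creatinine clearance (normalized to body surface area): >80, 50–80, 30–49, 5–29, <5 ml min−1 1.73 m−2 on haemodialysis. Given as two 125 mg capsules after a 10 h fast, continued 4 h post-dose. Prescription drugs withheld for the same period. Subjects confined 12 h pre-dose to 48 h post-dose, with adverse events compared across renal-function groups.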
# [15] = Cmax in patient (4 patients) with renal insufficiency at 250 mg, po administered as single dose by gas chromatography; assay type: ADME, organism-based; parameters: dose 250 mg, route oral; settings: human, in vivo
# Homo sapiens [16] = experiment: Terminal half life in patient (6 patients) with renal insufficiency assessed as hydroxy flutamide at 250 mg, po administered as single dose by gas chromatography; assay type: ADME, organism-based; settings: in vivo; outline: as §1
# Homo sapiens [17] = experiment: Tmax in patient (6 patients) with renal insufficiency assessed as hydroxy flutamide at 250 mg, po administered as single dose by gas chromatography; assay type: ADME, organism-based; settings: in vivo; outline: as §1
# Homo sapiens [18] = experiment: Toxicity in patient with renal insufficiency assessed as dizziness at 250 mg, po administered as single dose; assay type: organism-based; settings: in vivo; outline: as §3
# Homo sapiens [19] = experiment: Cmax in patient (7 patients) with renal insufficiency assessed as hydroxy flutamide at 250 mg, po administered as single dose by gas chromatography; assay type: ADME, organism-based; parameters: dose 250 mg, route oral; settings: in vivo
# Homo sapiens [20] = experiment: AUC (0 to infinity) in patient (6 patients) with renal insufficiency assessed as hydroxy flutamide at 250 mg, po administered as single dose 4 hrs prior to hemodialysis treatment measured at starting time of dialysis and post dialysis treatment by gas chromatography; assay type: ADME, organism-based; parameters: dose 250 mg, time infinity, route oral; settings: in vivo
# Homo sapiens [21] = experiment: AUC (0 to 24 hrs) in patient (6 patients) with renal insufficiency assessed as hydroxy flutamide at 250 mg, po administered as single dose by gas chromatography; assay type: ADME, organism-based; parameters: time < 24 hr, dose 250 mg, route oral; settings: in vivo
# [22] = Drug excretion in urine of patient (6 patients) with renal insufficiency at 250 mg, po administered as single dose by gas chromatography; assay type: ADME, organism-based; settings: human, in vivo; outline: as §1
# [23] = AUC (0 to 24 hrs) in patient (6 patients) with renal insufficiency at 250 mg, po administered as single dose by gas chromatography; assay type: ADME, organism-based; parameters: dose 250 mg, time < 24 hr, route oral; settings: human, in vivo
# [24] = Drug excretion in urine of patient (6 patients) with renal insufficiency assessed as hydroxy flutamide at 250 mg, po administered as single dose by gas chromatography; assay type: ADME, organism-based; settings: human, in vivo; outline: as §1
# [25] = Drug excretion in dialysate of patient with renal insufficiency at 250 mg, po administered first dose followed by 14 days wash out period and administered second dose 4 hrs prior to hemodialysis measured during hemodialysis treatment by gas chromatography; assay type: ADME, organism-based; settings: human, in vivo; outline: as §2
# Homo sapiens [26] = experiment: Cmax in patient (6 patients) with renal insufficiency assessed as hydroxy flutamide at 250 mg, po administered as single dose 4 hrs prior to hemodialysis treatment measured at starting time of dialysis and post dialysis treatment by gas chromatography; assay type: ADME, organism-based; parameters: dose 250 mg, route oral; settings: in vivo
# [27] = Elimination rate constant in patient with renal insufficiency at 250 mg, po administered first dose followed by 14 days wash out period and administered second dose 4 hrs prior to hemodialysis measured during hemodialysis treatment by gas chromatography; assay type: ADME, organism-based; settings: human, in vivo; outline: as §2
# [28] = Renal clearance in patient (3 patients) with renal insufficiency at 250 mg, po administered as single dose by gas chromatography; assay type: ADME, organism-based, Kidney; settings: human, in vivo; outline: as §1
# [29] = Renal clearance in patient (6 patients) with renal insufficiency at 250 mg, po administered as single dose by gas chromatography; assay type: ADME, organism-based, Kidney; settings: human, in vivo; outline: as §1
# [30] = AUC (0 to 24 hrs) in patient (3 patients) with renal insufficiency at 250 mg, po administered as single dose by gas chromatography; assay type: ADME, organism-based; parameters: time < 24 hr, dose 250 mg, route oral; settings: human, in vivo
# [31] = AUClast in patient (6 patients) with renal insufficiency at 250 mg, po administered as single dose 4 hrs prior to hemodialysis treatment measured at starting time of dialysis and post dialysis treatment by gas chromatography; assay type: ADME, organism-based; parameters: dose 250 mg, route oral, time 0 - last; settings: human, in vivo
# Homo sapiens [32] = experiment: AUC (0 to 96 hrs) in patient (4 patients) with renal insufficiency at 250 mg, po assessed as hydroxy flutamide administered as single dose by gas chromatography; assay type: ADME, organism-based; parameters: dose 250 mg, time < 96 hr, route oral; settings: in vivo
smiles,measurement,setting,value
CC(C)C(=O)Nc1ccc([N+](=O)[O-])c(C(F)(F)F)c1 [FLUTAMIDE],Drug excretion,[1],92 µg
same,AUC(0-t) at 24 h,[2],59.8 ng·h/mL
same,fraction unbound,[3],< 0.06
same,AUClast,Homo sapiens [4],6435 ng·h/mL
same,AUClast,Homo sapiens [5],5862 ng·h/mL
same,AUC,Homo sapiens [6],6166 ng·h/mL
same,CL renal,[7],22.8 mL/min
same,AUC(0-t) at 96 h,[8],107 ng·h/mL
same,CL,Homo sapiens [9],21.4 mL/min
same,Tmax,[10],2 h
same,Drug recovery,[11],1.2 mg
same,Cmax,[12],81 ng/mL
same,Time,Homo sapiens [13],52 h
same,Activity,Homo sapiens [14],12%
same,Cmax,[15],44 ng/mL
same,beta t1/2,Homo sapiens [16],7.3 h
same,Tmax,Homo sapiens [17],1.9 h
same,Activity,Homo sapiens [18],15%
same,Cmax,Homo sapiens [19],967 ng/mL
same,AUC,Homo sapiens [20],5963 ng·h/mL
same,AUC,Homo sapiens [21],5132 ng·h/mL
same,Drug excretion,[22],24.4 µg
same,AUC(0-t) at 24 h,[23],96.4 ng·h/mL
same,Drug excretion,[24],118.3 µg
same,Drug excretion,[25],1158 µg
same,Cmax,Homo sapiens [26],869 ng/mL
same,k el,[27],5.56e-05 s⁻¹
same,CL renal,[28],2 mL/min
same,CL renal,[29],7.1 mL/min
same,AUC(0-t) at 24 h,[30],98 ng·h/mL
same,AUC(0-t) at 4 h,[31],179 ng·h/mL
same,AUC,Homo sapiens [32],6499 ng·h/mL
